Results as given in publication PMC9850729 (ACS Omega, 2023).
Residues, ends and D or L forms follow the SMILES beside them.

Legend:
Format in all cases: cell-based
MCF-7 cells [1] = assay: MTT viability assay, MCF-7; details: read-out: IC50 MCF-7, 2 h peptide treatment, 6.25-200 μg mL^–1, n = 3
How it was run: (§1)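 Cancer cells were cultured in supplemented RPMI-1640, seeded at 1×10^4 per well, adhered 12 h and synchronized 12 h in incomplete medium. Peptide was applied at 6.25–200 μg mL⁻¹ for 2 h, then MTT was added for 4 h, formazan dissolved in DMSO, and absorbance read at 575 nm; n = 3. Selectivity was taken as the IC₅₀ in MCF-12 cells, foreskin-derived primary fibroblasts or erythrocytes divided by the cancer-cell IC₅₀.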

MDA-MB-231 cells = assay: MTT viability assay, MDA-MB-231; details: read-out: IC50 MDA-MB-231, 2 h peptide treatment, 6.25-200 μg mL^–1, n = 3
How it was run: as §1

MCF-7 cells [2] = assay: Wound-healing assay; details: substance alone (peptide at IC50), n = 12

IC50 (MCF-7 cells [1]) [µM] | IC50 (MDA-MB-231 cells) [µM] | Structure (SMILES) | wound area reduced (MCF-7 cells [2]; MCF-7, 24 h after the wound) | wound area reduced (closure) (MCF-7 cells [2]; MCF-7, 48 h after the wound) [%]
58 | 67 | N=C(N)NCCC[C@H](NC(=O)[C@H](CCCNC(=N)N)NC(=O)[C@H](Cc1c[nH]c2ccccc12)NC(=O)[C@H](CCC(N)=O)NC(=O)[C@H](Cc1c[nH]c2ccccc12)NC(=O)[C@H](CCCNC(=N)N)NC(=O)[C@H](Cc1c[nH]c2ccccc12)NC(=O)[C@H](CCC(N)=O)NC(=O)[C@H](Cc1c[nH]c2ccccc12)NC(=O)[C@H](CCCNC(=N)N)NC(=O)[C@@H](N)CCCNC(=N)N)C(N)=O [RR-1-RR] (H-RRWQWRWQWRR-NH2) |  | 
68 | 73 | N=C(N)NCCC[C@H](NC(=O)[C@H](Cc1c[nH]c2ccccc12)NC(=O)[C@H](CCC(N)=O)NC(=O)[C@H](Cc1c[nH]c2ccccc12)NC(=O)[C@H](CCCNC(=N)N)NC(=O)[C@H](Cc1c[nH]c2ccccc12)NC(=O)[C@H](CCC(N)=O)NC(=O)[C@H](Cc1c[nH]c2ccccc12)NC(=O)[C@H](CCCNC(=N)N)NC(=O)[C@@H](N)CCCNC(=N)N)C(N)=O [RR-1-R] (H-RRWQWRWQWR-NH2) |  | 
 |  | C[C@]12CC[C@@H]3c4ccc(O)cc4CC[C@H]3[C@@H]1CC[C@@H]2O [estradiol] | about 20% | 40
